Measurements from publication PMC11143505 (Acta Pharmaceutica Sinica. B, 2024).

Tests used:
[1] = tested on: STZ-induced diabetic mice; test: Glycemic control in STZ-induced type 1 diabetic mice with IPGTT; type: in vivo; conditions: s.c.; for number of mice experiencing hypoglycemia within 4 h post-injection / time for blood glucose to drop to the normoglycemic range: n = 6; for time for blood glucose to drop to the normoglycemic range: fasted STZ diabetic mice; for response to the first glucose challenge (IPGTT): glucose 2 g/kg i.p. at 4.5 h
insulin receptor = insulin receptor (Mus musculus, UniProt P15208); test: Cell-based insulin receptor activation assay; conditions: C2C12 cells, phospho-AKT (Ser473) HTRF; relative to native insulin = 100%
Pharmacokinetics = type: in vivo, mice; conditions: n = 5; for delay of time to peak concentration: compared with insulin
Dynamic light scattering = type: physicochemical; conditions: DLS in PBS, average of three measurements
diabetic mice = test: Long-term efficacy in diabetic mice; type: in vivo; conditions: for kidney Masson staining, amount of collagen fiber / kidney PAS staining: Day 14; for kidney H&E pathological features: Day 14, insulin 1 mg/kg, di-PEGylated insulin 3 mg/kg
In short: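 Diabetes was induced in C57BL/6 mice with STZ 50 mg/kg i.p. in 0.1 mol/L citrate pH 4.5 on 5 consecutive days; only mice with fasting glucose >16.7 mmol/L at 2 weeks were used. […] Serum glycated protein, CREA and BUN were measured by kit on Days 7 and 14. Day-14 kidneys were stained with H&E, PAS and Masson (200×). Dunnett-corrected ANOVA.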

[2] = Absorption and urine excretion of Cy7-labeled samples; type: in vivo, mice; conditions: s.c., n = 3; for time at which fluorescence at the injected site was undetectable: live imaging
healthy C57 mice = test: Biosafety in healthy mice; type: in vivo; conditions: 2 weeks daily; for blood cell counts: n = 5 or 6
In short: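 Body weight was recorded every 2 days. After two weeks, blood was collected and blood cell counts were run on an automated veterinary haematology analyser.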

healthy C57BL/6 mice = test: Hypoglycemia effect in fasted healthy mice; type: in vivo; conditions: for number of mice died from hypoglycemia / dose at which mice started to suffer from notable hypoglycemia: n = 6
In short: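 Tail-vein glucose was read by glucose meter at 30 min and 1–6 h. Hypoglycaemic effect was the area above the glycaemic curve and below 3.3 mmol/L. Survival was recorded at 10 U/kg. One-way ANOVA with Tukey test.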

In vitro stability = type: physicochemical; conditions: 1 mg/mL in PBS pH 7.4, 37 °C, 100 rpm, 80 h
[3] = diabetic mice, Iso-insulin ELISA

insulin receptor, sequence (P15208 28-748 limits assumed): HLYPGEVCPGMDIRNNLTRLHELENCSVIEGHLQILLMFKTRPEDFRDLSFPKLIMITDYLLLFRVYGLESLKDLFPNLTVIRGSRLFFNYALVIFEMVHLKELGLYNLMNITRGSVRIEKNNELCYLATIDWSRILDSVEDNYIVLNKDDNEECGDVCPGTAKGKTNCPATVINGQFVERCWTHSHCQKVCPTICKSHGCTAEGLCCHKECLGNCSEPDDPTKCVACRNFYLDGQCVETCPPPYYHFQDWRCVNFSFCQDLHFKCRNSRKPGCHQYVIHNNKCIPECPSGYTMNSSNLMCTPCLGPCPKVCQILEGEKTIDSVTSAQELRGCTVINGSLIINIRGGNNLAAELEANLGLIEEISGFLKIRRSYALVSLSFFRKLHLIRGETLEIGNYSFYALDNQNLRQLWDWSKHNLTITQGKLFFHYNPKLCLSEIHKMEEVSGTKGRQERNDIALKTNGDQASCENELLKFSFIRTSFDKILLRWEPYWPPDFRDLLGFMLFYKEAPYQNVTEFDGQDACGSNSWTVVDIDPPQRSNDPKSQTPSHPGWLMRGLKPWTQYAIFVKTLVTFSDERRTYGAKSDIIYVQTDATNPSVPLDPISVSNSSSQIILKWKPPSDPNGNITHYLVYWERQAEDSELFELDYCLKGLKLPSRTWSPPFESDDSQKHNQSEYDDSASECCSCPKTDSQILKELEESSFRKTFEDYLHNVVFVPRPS
insulin receptor, sequence (P15208 753-1372 partner limits assumed): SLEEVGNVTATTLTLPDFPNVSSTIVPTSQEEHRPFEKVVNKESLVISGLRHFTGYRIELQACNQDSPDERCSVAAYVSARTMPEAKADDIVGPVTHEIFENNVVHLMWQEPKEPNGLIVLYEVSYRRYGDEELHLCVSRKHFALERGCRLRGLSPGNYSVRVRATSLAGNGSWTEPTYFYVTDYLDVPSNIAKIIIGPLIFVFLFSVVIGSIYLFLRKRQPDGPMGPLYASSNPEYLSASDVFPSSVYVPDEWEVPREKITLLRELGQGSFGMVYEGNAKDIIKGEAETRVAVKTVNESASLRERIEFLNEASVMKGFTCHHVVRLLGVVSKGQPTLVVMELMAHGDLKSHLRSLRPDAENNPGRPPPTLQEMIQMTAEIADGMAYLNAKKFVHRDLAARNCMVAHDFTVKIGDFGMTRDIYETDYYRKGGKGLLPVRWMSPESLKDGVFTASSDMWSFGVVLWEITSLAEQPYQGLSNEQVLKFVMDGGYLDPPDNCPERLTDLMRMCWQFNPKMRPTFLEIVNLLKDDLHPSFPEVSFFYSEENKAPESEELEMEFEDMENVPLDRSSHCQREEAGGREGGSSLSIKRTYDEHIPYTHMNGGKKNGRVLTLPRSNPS

Substance: insulin: Recombinant human insulin (26 U/mg) from Tonghua Dongbao Pharmaceutical [reference compound]
- number of mice experiencing hypoglycemia within 4 h post-injection ([1]; 5 U/kg, STZ diabetic mice): 5
- time for blood glucose to drop to the normoglycemic range ([1]; 5 U/kg): ≤ 30 min
- response to the first glucose challenge (IPGTT) ([1]; 5 U/kg): didn't show any efficacy in lowering blood glucose
- Emax (insulin receptor): 100%
- time at which serum concentration was essentially undetectable (Pharmacokinetics; healthy mice, insulin ELISA): 4 h
- hydrodynamic size (Dynamic light scattering): 4.1 ± 0.2 nm
- kidney Masson staining, amount of collagen fiber (diabetic mice): decreased
- kidney PAS staining (diabetic mice): thicker glomerular basement membrane and incomplete brush border
- kidney H&E pathological features (diabetic mice): somewhat attenuated
- fluorescence retention rate at the injected site ([2]; 4 h post-injection): 50%
- time of maximum urine fluorescence signal ([2]; Cy7 0.1 mg/kg, IVIS imaging of urine): 2 h
- time at which urine fluorescence was close to the background value ([2]; Cy7 0.1 mg/kg): 4 h
- inflammatory cell infiltration in the skin at the injection site (healthy C57 mice; H&E): No significant inflammatory cell infiltration
- blood cell counts (healthy C57 mice): no noticeable change
- number of mice died from hypoglycemia (healthy C57BL/6 mice; s.c., 10 U/kg, healthy mice): 4
- dose at which mice started to suffer from notable hypoglycemia (healthy C57BL/6 mice; s.c., fasted healthy mice): 2 U/kg

Substance: di-PEGylated insulin: insulin conjugated with two PEG chains (MW 5000) at Lys B29 and Gly A1
- number of mice experiencing hypoglycemia within 4 h post-injection ([1]; 5 U/kg, STZ diabetic mice): no mice
- duration of blood glucose management after a single dose ([1]; 15 U/kg, STZ diabetic mice, three IPGTT 2 g/kg): over 13 h
- Emax (insulin receptor): 63.5%
- change in transmittance after the assay (In vitro stability): less than 2%
- time at which serum concentration was still detected (Pharmacokinetics; [3]): 12 h
- delay of time to peak concentration (Pharmacokinetics; [3]): approximately 1 h
- hydrodynamic size (Dynamic light scattering): 8.3 ± 1.1 nm
- glycated serum protein (GSP) level (diabetic mice; 2-week treatment, 3 mg/kg daily, n = 6): markedly reduced
- kidney Masson staining, amount of collagen fiber (diabetic mice): decreased
- kidney PAS staining (diabetic mice): preserved glomerular basement membrane
- kidney H&E pathological features (diabetic mice): somewhat attenuated
- time at which urine fluorescence signals could still be detected ([2]; Cy7 0.1 mg/kg): 12 h
- time at which fluorescence at the injected site was undetectable [2]: 4 h
- blood cell counts (healthy C57 mice): no noticeable change
- hypoglycemia in healthy mice (healthy C57BL/6 mice; s.c., 10 U/kg, fasted healthy mice, n = 6, threshold 3.3 mmol/L): didn't suffer from hypoglycemia

Substance: mono-PEGylated insulin: insulin conjugated with one PEG chain (MW 5000) at Lys B29
- number of mice experiencing hypoglycemia within 4 h post-injection ([1]; 5 U/kg, STZ diabetic mice): 4
- time for blood glucose to drop to the normoglycemic range ([1]; 5 U/kg): ≤ 30 min
- response to the following two additional IPGTTs ([1]; 5 U/kg, glucose 2 g/kg i.p. at 7.5 and 10.5 h): didn't exhibit glucose-lowering effects
- response to the first glucose challenge (IPGTT) ([1]; 5 U/kg): moderate efficacy but failed to lower blood glucose to normoglycemic levels
- Emax (insulin receptor): 95.7%
- delay of time to peak concentration (Pharmacokinetics; [3]): approximately 1 h
- time at which fluorescence at the injected site was undetectable [2]: 4 h
- increase in maximum tolerated dose (healthy C57BL/6 mice; healthy mice, from area under the hypoglycemia line, 10 U/kg vs 1 U/kg insulin): didn't show a significant improvement
- number of mice died from hypoglycemia (healthy C57BL/6 mice; s.c., 10 U/kg, healthy mice): 5
- dose at which mice started to suffer from notable hypoglycemia (healthy C57BL/6 mice; s.c., fasted healthy mice): 2 U/kg
